Read-outs that look alike come from different tables or passages of the source. Ends that are not written are not given here. * marks the point of attachment. 125I = [125I]*
Key:
[1] = Chemical stability by analytical HPLC; format: physicochemical; settings: 1 mg/mL, 37 °C, 24 h
Method in brief: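 For acid stability, test peptide at 1 mg/mL in diluted HCl (pH 2), held at 37 °C for up to 24 h. Purity by analytical HPLC on a C18 column: A = acetonitrile/0.1% TFA, B = water/0.1% TFA, 65-40-0% B over 0-20-20.1 min, 1 mL/min, room temperature.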

HEK293-hACE2 cells [2] = settings: 36 h
HEK293-hACE2 cells [3] = settings: even at a concentration of 36.27 μM; 36 h
[4] = Radiochemical stability in 0.01 M PBS; format: physicochemical; settings: radio-TLC, mean ± SD
[5] = Radiochemical stability in 10% FBS; format: in vitro ADME; settings: radio-TLC, mean ± SD
wild-type C57BL/6 mice = test: 68Ga-DOTA-Omi-X PET/CT, wild-type mice; format: in vivo, mouse; settings: 3.7 MBq i.v., PET 2 h P.I.
HEK293-hACE2 cells [6] = format: cell-based, human; settings: 2 × 10^6 cells/mL, 0.5 mL, γ-counter, mean ± SD, three repetitions
K18-hACE2 mice = test: 125I-based SPECT/CT in vivo distribution, K18-hACE2 mice; design: species or system mouse
Method in brief: (§1)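 Male mice, 4 months old, n = 5 per strain, anaesthetised with isoflurane (1.5%–2% induction, 1%–1.5% maintenance). Each got 3.28 ± 0.42 MBq of the 125I-labelled test peptide via the lateral tail vein. SPECT (35 keV, MLEM, 28 min) at 1 and 6 h post-injection, followed by CT. Manual 3D ROIs gave uptake (counts/mm3) in heart, lungs, liver and GI tract.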

C57BL/6 mice = test: 125I-based SPECT/CT in vivo distribution, wild-type mice; design: species or system mouse; settings: WT C57BL/6 mice, i.v., by 6 h P.I.
Method in brief: as §1

In the case of `CC(C)C[C@H](NC(=O)[C@H](CC(C)C)NC(=O)[C@H](CCC(=O)O)NC(=O)[C@H](Cc1ccccc1)NC(=O)[C@H](CO)NC(=O)[C@H](CC(C)C)NC(=O)[C@@H](NC(=O)[C@@H](NC(=O)[C@@H](NC(=O)[C@H](CCCNC(=N)N)NC(=O)[C@H](Cc1ccc(O)cc1)NC(=O)[C@@H]1CCCN1C(=O)[C@H](CCC(N)=O)NC(=O)[C@@H](N)Cc1c[nH]cn1)C(C)C)C(C)C)C(C)C)C(=O)N[C@@H](Cc1c[nH]cn1)C(=O)O` [Omi-X], the “chemical stability of the peptide sequence” value ([1]; diluted HCl (pH = 2), analytical HPLC C18) is reported as “chemically stable”, the “chemical stability of the peptide sequence” value ([1]; weakly acidic environment: diluted HCl (pH = 2), analytical HPLC) is reported as over 95% and the “cell-division rate (CFDA SE)” value (HEK293-hACE2 cells [2]; 54.410 μM (100 μg/mL)) is reported as “slightly inhibited”. For the same compound, the “cell-division rate (CFDA SE)” value (HEK293-hACE2 cells [2]; low-dose 0.544 μM (1 μg/mL)) was “no significant difference”, the “cell-division rate (CFDA SE)” value (HEK293-hACE2 cells [2]; medium-dose 5.441 μM (10 μg/mL)) was “no significant difference” and the “effect on cell cycle distribution” value (HEK293-hACE2 cells [3]) was “no significant effect”.
With `CC(C)C[C@H](NC(=O)[C@H](CC(C)C)NC(=O)[C@H](CCC(=O)O)NC(=O)[C@H](Cc1ccccc1)NC(=O)[C@H](CO)NC(=O)[C@H](CC(C)C)NC(=O)[C@@H](NC(=O)[C@@H](NC(=O)[C@@H](NC(=O)[C@H](CCCNC(=N)N)NC(=O)[C@H](Cc1ccc(O)cc1)NC(=O)[C@@H]1CCCN1C(=O)[C@H](CCC(N)=O)NC(=O)[C@H](Cc1c[nH]cn1)NC(=O)CN1CCN(CC(=O)O)CCN(CC(=O)O)CCN(CC(=O)O)CC1)C(C)C)C(C)C)C(C)C)C(=O)N[C@@H](Cc1c[nH]cn1)C(=O)O` [^68Ga-DOTA-Omi-X, metal not drawn] the “radiochemical stability (4 h) in 0.01 M PBS” value [4] was 96.10 ± 0.75%, the “radiochemical stability (4 h) in 10% FBS” value [5] was 94.10 ± 1.55% and the ACE2-specific targeting (wild-type C57BL/6 mice) was “did not appear to show significant ACE2-specific targeting”.
In the case of TVCGPKKSTNLVKNK [Omi-B], the “radioactive uptake rate in HEK293-hACE2 cells (ACE2-binding rate)” value (HEK293-hACE2 cells [6]) is reported as 15.04% ± 2.98%.
In the case of “^125I-Omi-X: 125I-labeled Omi-X for SPECT imaging (HQPY(125I)RVVVLSFELLH)”, the clearance from circulation (K18-hACE2 mice; i.v. tail vein, SPECT/CT 1 h P.I.) is reported as “rapidly cleared from circulation”, the “excretion of unbound tracer” value (K18-hACE2 mice; i.v., SPECT/CT) is reported as “primarily excreted through the urinary system” and the organ accumulation (K18-hACE2 mice; i.v., SPECT/CT 1 h P.I.) is reported as “notably accumulated in the organs highly expressing ACE2, including the lung, heart, liver, and spleen”. The “uptake in RAAS-related organs” value (C57BL/6 mice) was “greatly reduced”.

Source: PMC12848671 (Chemical & Biomedical Imaging, 2025)
